Experimental data from ChEMBL document CHEMBL1687835, “Using bioluminescence to monitor treatment response in real time in mice with Mycobacterium ulcerans infection” (2011).
The source made the active and inactive calls.

Legend:
Mycobacterium ulcerans [1] = assay: Antimicrobial activity against recombinant Mycobacterium ulcerans Mu1059 expressing luxAB from vibrio harveyi infected BALB/c mouse assessed as reduction in foodpad relative light unit after 1 week relative to basal level; assay type: functional, organism-based
How it was run: (§1)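 Same preventive schedule, with five mice/group sacrificed weekly. Each minced footpad homogenate (in 2 ml PBS) was read by taking a 200-µl sample, adding 20 µl of 1% decanal, and measuring light for 4 s immediately on a luminometer, in duplicate. Log-transformed RLU was compared with day 0 by unpaired t test or one-way ANOVA with Dunnett's posttest (alpha 0.05).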

Mycobacterium ulcerans [2] = assay: Antimicrobial activity against wild type Mycobacterium ulcerans ATCC 19423 infected BALB/c mouse assessed as delay to time to foodpad swelling; assay type: functional, organism-based
Mycobacterium ulcerans [3] = assay: Antimicrobial activity against recombinant Mycobacterium ulcerans Mu1059 expressing luxAB from vibrio harveyi infected BALB/c mouse assessed as reduction in foodpad CFU count after 1 week relative to basal level; assay type: functional, organism-based
How it was run: (§2)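 Preventive footpad model in female BALB/c mice: treatment started 2 weeks post-infection and was given 5 days/week for 4 weeks (RIF 10 mg/kg gavage; STR 150 mg/kg s.c.). Five mice/group were sacrificed weekly. Footpads were minced in 2 ml PBS, and serial dilutions were plated in duplicate on selective 7H11 at 32°C for 3–4 months. Detection limit was 2 CFU/footpad. Log CFU was compared with day 0 by t test or ANOVA/Dunnett.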

Mycobacterium ulcerans [4] = assay: Antimicrobial activity against recombinant Mycobacterium ulcerans Mu1059 expressing luxAB from vibrio harveyi infected BALB/c mouse assessed as reduction in foodpad CFU count after 2 weeks relative to basal level; assay type: functional, organism-based; how it was run: as §2
Mycobacterium ulcerans [5] = assay: Antimicrobial activity against recombinant Mycobacterium ulcerans Mu1059 expressing luxAB from vibrio harveyi infected BALB/c mouse assessed as reduction in foodpad relative light unit after 2 weeks relative to basal level; assay type: functional, organism-based; how it was run: as §1
Mycobacterium ulcerans [6] = assay: Antimicrobial activity against Mycobacterium ulcerans Mu1059 expressing luxAB from vibrio harveyi infected BALB/c mouse assessed as reduction in foodpad CFU count after 4 weeks; assay type: functional, organism-based; how it was run: as §2
Mycobacterium ulcerans [7] = assay: Antimicrobial activity against Mycobacterium ulcerans Mu1059 expressing luxAB from vibrio harveyi infected BALB/c mouse assessed as delay to time to foodpad swelling; assay type: functional
How it was run: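 Female BALB/c mice, 4 weeks old, were infected in the left hind footpad with 0.03 ml of bacterial suspension in PBS. From week 2 (lesion index 0), treatment ran for 4 weeks, 5 days/week, with drugs in water, 0.2 ml: RIF 10 mg/kg by gavage; STR or KAN 150 mg/kg subcutaneously. After treatment, 15 mice/group were scored weekly for 23 weeks; swelling was defined as lesion index 1.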

Mycobacterium ulcerans [8] = assay: Antimicrobial activity against wild type Mycobacterium ulcerans Mu1059 infected BALB/c mouse assessed as reduction in foodpad CFU count after 4 weeks

SMILES	Activity (Mycobacterium ulcerans [1])	Activity (Mycobacterium ulcerans [2])	Activity (Mycobacterium ulcerans [3])	Activity (Mycobacterium ulcerans [4])	Activity (Mycobacterium ulcerans [5])	Activity (Mycobacterium ulcerans [6])	Time (Mycobacterium ulcerans [7])	Activity (Mycobacterium ulcerans [8])
CN[C@@H]1[C@H](O[C@H]2[C@H](O[C@H]3[C@H](O)[C@@H](O)[C@H](N=C(N)N)[C@@H](O)[C@@H]3N=C(N)N)O[C@@H](C)[C@]2(O)C=O)O[C@@H](CO)[C@H](O)[C@H]1O	Active	inactive	Active	Active	Active	Active		
NC[C@H]1O[C@H](O[C@H]2[C@H](O)[C@@H](O[C@H]3O[C@H](CO)[C@@H](O)[C@H](N)[C@H]3O)[C@H](N)C[C@@H]2N)[C@H](O)[C@@H](O)[C@@H]1O [KANAMYCIN]		inactive				inactive	3 weeks	Active
